NR2E3 ag-1: inhibitors of NR2E3-RetCOR corepressor binding, primary screen, NR2E3 agonist project, biochemical, TR-FRET, GST-NR2E3, biotin-RetCOR | Photoreceptor-specific nuclear receptor (Homo sapiens), Q9Y5X4 | 1536-well | inhibition of corepressor binding, % at 4.78 µM | hit rate 0.12% among 320,000;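 active = percent inhibition above the cutoff of mean plus 3 SD of all tested compounds, set per screening campaign, cut at about 20% in these data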;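 also: 0% = DMSO wells and 100% = biotin wells as full block of FRET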
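System: GST-tagged NR2E3 plus biotinylated RetCOR corepressor; Amount: 1.35 nM GST-tagged NR2E3 final; Dosing: single nominal compound dose of 4.8 µM; Schedule: 5 h incubation at 4 °C; Technique: TR-FRET with europium anti-GST and streptavidin-D2, 340 nm excitation; Controls: biotin wells as high control, 0.6% DMSO wells as low control.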
NR2E3 ag-2: NR2E3 agonists in two-hybrid cells, primary screen, cell-based, luminescence, CHO-S, Gal4-NCOR/VP16-NR2E3; Photoreceptor-specific nuclear receptor (Homo sapiens), Q9Y5X4; luciferase; inhibition of corepressor binding, % at 3.98 µM; hit rate 0.35% among 360,000; AID 602229, 2012;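 active = inhibition above the mean of all tested compounds plus 3 SD, cut at about 70% in these data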;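 also: 0% = DMSO with NR2E3 transfected cells and 100% = cells lacking NR2E3 construct; higher means lower luciferase signal from less NR2E3 corepressor binding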
PG9 Ab binder: binders of HIV-1 gp120 antibody PG9, primary screen, biochemical, TR-FRET | HIV-1 gp120 / PG9 antibody interaction | TR-FRET gp120-PG9 antibody binding | inhibition, % at 6.7 µM | hit rate 0.43% among 360,000 | AID 624416, 2012; in the data active = inhibition above about 8.5%
Rev-erbA mod: modulators of Rev-erb alpha DNA binding, primary screen, biochemical, FITC-DNA, fluorescence polarization, uHTS; Rev-erbα–FITC-DNA binding, 90 min; activity, % at 10 µM; hit rate 0.79% among 370,000; AID 1259318, 2017;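 active = activity above about 14%, limit read from the data; passing the limit was not always enough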;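 also: 0% = DMSO wells with 35 nM protein and 100% = DMSO wells with 750 nM protein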
Target sequence (P20393 whole entry, looked up): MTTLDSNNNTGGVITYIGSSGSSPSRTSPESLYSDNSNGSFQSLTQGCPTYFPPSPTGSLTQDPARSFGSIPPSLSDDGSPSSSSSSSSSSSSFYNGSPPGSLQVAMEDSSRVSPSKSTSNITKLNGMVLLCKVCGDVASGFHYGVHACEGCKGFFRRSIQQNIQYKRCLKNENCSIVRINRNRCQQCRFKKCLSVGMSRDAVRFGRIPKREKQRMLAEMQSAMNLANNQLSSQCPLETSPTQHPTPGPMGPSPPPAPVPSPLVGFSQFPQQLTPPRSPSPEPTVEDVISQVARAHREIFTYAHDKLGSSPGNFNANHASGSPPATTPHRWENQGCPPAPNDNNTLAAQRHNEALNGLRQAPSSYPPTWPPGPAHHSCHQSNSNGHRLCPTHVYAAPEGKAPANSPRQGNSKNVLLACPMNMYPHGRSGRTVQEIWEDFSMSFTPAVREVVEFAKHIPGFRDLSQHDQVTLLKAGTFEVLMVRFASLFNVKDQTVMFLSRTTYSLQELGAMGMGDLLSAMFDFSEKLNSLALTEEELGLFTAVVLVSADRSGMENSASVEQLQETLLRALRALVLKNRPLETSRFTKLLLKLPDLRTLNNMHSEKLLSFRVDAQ
NR2E3 ag confirm: NR2E3 agonist confirmation in cells, cell-based, luminescence, CHO-S two-hybrid; shares compounds with NR2E3 ag-2; CHO-S mammalian two-hybrid NR2E3-NCOR, luciferase luminescence; inhibition, % at 3.98 µM; hit rate 51% among 2,300;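 active = average inhibition above a cutoff equal to the mean inhibition of all tested compounds plus one SD, cut at about 70% in these data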;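 also: 0% = DMSO in NR2E3 cells and 100% = DMSO in cells lacking NR2E3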
VP16 counter: GAL4-VP16 reporter modulators, confirmation, counter-screen for NR2E3 agonist project, cell-based, luminescence, CHO-S, high throughput. shares compounds with NR2E3 ag-2. CHO-S GAL4-VP16 luciferase reporter. inhibition, % at 3.98 µM. hit rate 29% among 2,300. AID 624379, 2012;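 active = mean inhibition above a cutoff equal to the average over all tested compounds plus one standard deviation, cut at about 70% in these data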;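 also: luciferase from a UAS reporter driven by GAL4-VP16 transactivation; 0% = DMSO with VP16-transfected cells and 100% = DMSO with cells lacking VP16; higher means less reporter light so more repression of VP16 activity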
* marks the source's active call; other numbers are inactive results; nt = not tested or not shown. The list is not random: actives were taken first. Their share in the collection is about 1.5%.

SMILES | NR2E3 ag-1 | NR2E3 ag-2 | PG9 Ab binder | Rev-erbA mod | NR2E3 ag confirm | VP16 counter
COc1ccc(NC(=O)/C(Cl)=C(/Cl)S(=O)Cc2ccc(Cl)cc2)cn1 (stereo not given) | nt | 87.2* | -0.4 | -2.5 | 99.1* | 34.0
Cc1ccnc2c1ccc1ccccc12 | -2.9 | -20.1 | -2.6 | 1.5 | nt | nt
COc1ccc(Cl)cc1NC(=O)C(OC)c1ccccc1 (stereo not given) | 4.3 | -4.1 | 1.0 | 0.2 | nt | nt
COc1cnc(-c2ccccn2)nc1Oc1ccc(Cl)c2ccccc12 | -0.2 | 63.8 | -1.2 | -2.0 | 10.7 | 35.4
COc1cc2c(OC(C)=O)c3c(c(-c4ccc5c(c4)OCO5)c2cc1OC)C(=O)OC3 | 1.6 | 81.0* | 1.1 | -0.2 | 98.4* | 31.0
COc1ccc(NC(=O)/C(Cl)=C(/Cl)S(=O)(=O)Cc2ccccc2)cn1 | nt | 82.8* | -2.3 | -6.4 | 98.2* | 26.6
Cc1ccc(S(=O)(=O)N(C)C)cc1NC(=O)C(C)NC(C)c1cccs1 (stereo not given) | 0.8 | 8.7 | 2.1 | 1.2 | nt | nt
Cn1c(=O)c2c(nc(Br)n2CC(=O)c2cccs2)n(C)c1=O | -0.1 | -4.6 | 1.8 | -0.2 | nt | nt
N=C1SCC(=O)N1c1ncc(Cc2ccccc2Cl)s1 | nt | 100.4* | -2.2 | -2.0 | 89.9* | 25.6
CCNC(=O)Nc1cc(S(=O)(=O)Nc2ccc(OC)cc2)ccc1N1CCOCC1 | 0.3 | 84.7* | nt | nt | 83.8* | 76.1*
Cc1ccc(-c2nc(CSCC(=O)NCC3CCCO3)c(C)o2)cc1 (stereo not given) | 0.6 | 49.2 | 4.7 | 9.9 | 61.5 | 44.5
O=C(COC(=O)c1ccccc1)Nc1ncc([N+](=O)[O-])s1 | nt | -76.3 | 2.9 | -22.4 | nt | nt
O=C(Nc1ccccc1)C1Cc2c(-c3cccc(F)c3)ccnc2O1 (stereo not given) | nt | -21.8 | -2.6 | -5.1 | nt | nt
O=C(NC(=S)N(CCc1ccccc1)CCc1ccccc1)c1ccco1 | -1.9 | 67.4 | -2.9 | -2.8 | -20.2 | 18.7
O=C(NCc1cccc(C(F)(F)F)c1)c1[nH]c(C(F)(F)F)nc1-c1ccccc1 | nt | 91.0* | nt | nt | 59.2 | 27.4
COc1ccc(NC(=O)C2Cc3c(-c4cccc(F)c4)ccnc3O2)cc1OC (stereo not given) | nt | 73.1* | -0.1 | 0.0 | 66.7 | 58.0
Cc1ccc2sc(N3CCN(C(=O)C4=COCCO4)CC3)nc2c1C | -0.7 | 59.0 | 0.7 | -6.8 | 60.5 | 38.0
Cc1ccc(NS(=O)(=O)c2ccc(-c3ccc(=O)[nH]n3)o2)cc1Cl | -1.3 | 7.4 | 2.5 | -4.9 | nt | nt
Cc1nc(NC(=O)c2ccco2)sc1C(=O)Nc1ccc(Br)cc1 | 7.1 | 53.8 | nt | nt | 64.4 | 22.3
Cc1nc2sccn2c1-c1csc(NCc2ccccc2)n1 | 1.0 | 61.5 | -2.5 | -1.4 | 86.4* | 71.0*
C=CCN1[C@H](C#N)[C@@H](c2ccccc2)[C@H]1CO | nt | nt | nt | 2.4 | nt | nt
Cc1ccnc2c1ccc1c(C)ccnc12 | 2.1 | 78.2* | nt | nt | 43.1 | 9.7
Cc1ccc2[nH]c3c(c2c1)CCCC3NC(=O)CCl (stereo not given) | 0.5 | 87.7* | nt | nt | 89.0* | 72.5*
COC(=O)[C@]12C[C@H](CC(=O)NCc3ccc(C)o3)C(=O)N(Cc3ccco3)C1=C[C@H](COCc1ccccc1)O[C@@H]2C | nt | nt | nt | -3.8 | nt | nt
O=c1[nH]c(=O)n(C2OC(CO)C(O)C2O)cc1F (stereo not given) | nt | 48.9 | nt | nt | 17.0 | 5.9
COc1ccc(NC(=O)C(Cl)=C(Cl)Cl)cn1 | nt | -27.6 | -1.4 | -3.8 | nt | nt
CS(=O)(=O)N1CCc2cc(S(=O)(=O)Nc3ccc4oc5c(c4c3)CCCC5)ccc21 | -0.3 | 62.1 | -0.7 | 8.3 | 78.7* | 67.5

Screens from PubChem.
